Test results reported in ChEMBL document CHEMBL5678815 (Clin Cancer Res, 2017).
Activity calls are given as the source filed them. No cut-off for these calls is given here.

Assays:
[1] = target: Mitogen-activated protein kinase 13 (Homo sapiens) (UniProt O15264); experiment: Inhibition of human P38delta assessed as remaining activity at 1 uM by ATP-competition binding assay relative to control
Outline: (§1)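 Single-point profiling at 1μM in an ATP-site-dependent competition binding assay across a panel of 395 human kinases, including mutant forms. The read-out is kinase binding signal in the presence of test agent, expressed as inhibition relative to the control signal. This screen assessed noncovalent binding interactions.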

[2] = target: 5'-AMP-activated protein kinase catalytic subunit alpha-1 (Homo sapiens) (UniProt Q13131); experiment: Inhibition of human AMPK-alpha1 assessed as remaining activity at 1 uM by ATP-competition binding assay relative to control
Outline: (§2)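 KINOMEscan ATP-site-dependent competition binding panel of 395 human kinases, with compound tested at 1 μM. Binding is reported as remaining signal relative to control.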

[3] = Antitumor activity against human CLL mononuclear cells xenografted NSG mouse assessed as reduction in the phosphorylation of PLCgamma2 at 0.3 mg/ml preadministered with compound via drinking water and measured after 3 weeks by flow cytometry analysis relative to control; format: functional, CLL mononuclear cell; set-up: scale not given: the % may be the effect or the level left
Outline: (§3)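 Primary CLL patient mononuclear cells (1 × 10^8 per mouse) engrafted into NSG mice on day 0 after busulfan priming on day −1. Vehicle or drug was given in drinking water from day −1. Mice were killed 3 weeks after engraftment; spleens homogenized, filtered and RBC-lysed; whole blood collected. Six patients, 2–5 mice per patient; paired t-test per patient.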

[4] = target: Hepatocyte growth factor receptor (Homo sapiens) (UniProt P08581); experiment: Inhibition of human MET assessed as remaining activity at 1 uM by ATP-competition binding assay relative to control; outline: as §1
[5] = target: Serine/threonine-protein kinase 35 (Homo sapiens) (UniProt Q8TDR2); experiment: Inhibition of human STK35 assessed as remaining activity at 1 uM by ATP-competition binding assay relative to control
Outline: (§4)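 Single-concentration (1 μM) screen in an ATP-site-dependent competition binding assay (KINOMEscan, outsourced) covering 395 human kinases, mutants included. Non-covalent binding was read as the remaining signal relative to the control signal.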

[6] = system: Splenocyte; experiment: In vivo inhibition of BCR signaling in female […] mouse assessed as CD69 expression at 1.3 mg/kg, po administered and measured after stimulation with anti-IgM for 18 h by flow cytometry analysis; format: functional, organism-based
Outline: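 Female C57BL/6 mice (5 per group per dose) were gavaged orally at 0.1–30 mg/kg. At 3 h, splenocytes were stimulated with anti-mouse IgM 10 μg/mL for 18 h at 37°C, 5% CO2. After Fc block, cells were stained for CD19 and CD69 with 7-AAD viability dye; >5,000 gated CD19+ cells acquired by flow cytometry.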

[7] = target: Serine/threonine-protein kinase N2 (Homo sapiens) (UniProt Q16513); experiment: Inhibition of human PKN2 assessed as remaining activity at 1 uM by ATP-competition binding assay relative to control; outline: as §4
[8] = target: Ribosomal protein S6 kinase alpha-4 (Homo sapiens) (UniProt O75676); experiment: Inhibition of human RPS6KA4 assessed as remaining activity at 1 uM by ATP-competition binding assay relative to control; outline: as §4
[9] = target: Cyclin-dependent kinase 9 (Homo sapiens) (UniProt P50750); experiment: Inhibition of human CDK9 assessed as remaining activity at 1 uM by ATP-competition binding assay relative to control; outline: as §2
[10] = target: Cyclin-dependent kinase 7 (Homo sapiens) (UniProt P50613); experiment: Inhibition of human CDK7 assessed as remaining activity at 1 uM by ATP-competition binding assay relative to control; outline: as §2
[11] = target: Serine/threonine-protein kinase Chk2 (Homo sapiens) (UniProt O96017); experiment: Inhibition of human CHEK2 assessed as remaining activity at 1 uM by ATP-competition binding assay relative to control; outline: as §2
[12] = target: Tyrosine-protein kinase HCK (Homo sapiens) (UniProt P08631); experiment: Inhibition of human HCK assessed as remaining activity at 1 uM by ATP-competition binding assay relative to control; outline: as §1
[13] = target: Serine/threonine-protein kinase Nek7 (Homo sapiens) (UniProt Q8TDX7); experiment: Inhibition of human NEK7 assessed as remaining activity at 1 uM by ATP-competition binding assay relative to control; outline: as §1
[14] = target: Serine/threonine-protein kinase LATS1 (Homo sapiens) (UniProt O95835); experiment: Inhibition of human LATS1 assessed as remaining activity at 1 uM by ATP-competition binding assay relative to control; outline: as §1
[15] = system: Epidermal growth factor receptor (Homo sapiens), P00533 [L858R]; experiment: Inhibition of human EGFR L858R mutant assessed as remaining activity at 1 uM by ATP-competition binding assay relative to control
Outline: (§5)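 KINOMEscan ATP-site-dependent competition binding assay across a 395-kinase human panel including mutants; compound tested at 1μM; binding expressed relative to control signal.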

[16] = target: Tyrosine-protein kinase Srms (Homo sapiens) (UniProt Q9H3Y6); experiment: Inhibition of human SRMS assessed as remaining activity at 1 uM by ATP-competition binding assay relative to control; outline: as §4
[17] = target: Calcium/calmodulin-dependent protein kinase type IV (Homo sapiens) (UniProt Q16566); experiment: Inhibition of human CAMK4 assessed as remaining activity at 1 uM by ATP-competition binding assay relative to control; outline: as §2
[18] = target: Death-associated protein kinase 2 (Homo sapiens) (UniProt Q9UIK4); experiment: Inhibition of human DAPK2 assessed as remaining activity at 1 uM by ATP-competition binding assay relative to control; outline: as §2
[19] = target: cGMP-dependent protein kinase 2 (Homo sapiens) (UniProt Q13237); experiment: Inhibition of human PRKG2 assessed as remaining activity at 1 uM by ATP-competition binding assay relative to control; outline: as §4
[20] = system: Epidermal growth factor receptor (Homo sapiens), P00533 [UNDEFINED MUTATION]; experiment: Inhibition of human EGFR L747-E749del/A750P mutant assessed as remaining activity at 1 uM by ATP-competition binding assay relative to control; outline: as §5
[21] = target: Activin receptor type-1-like (Homo sapiens) (UniProt P37023); experiment: Inhibition of human ACVRL1 assessed as remaining activity at 1 uM by ATP-competition binding assay relative to control; outline: as §2
[22] = target: Calcium/calmodulin-dependent protein kinase type 1 (Homo sapiens) (UniProt Q14012); experiment: Inhibition of human CAMK1 assessed as remaining activity at 1 uM by ATP-competition binding assay relative to control; outline: as §2
[23] = target: Ribosomal protein S6 kinase alpha-5 (Homo sapiens) (UniProt O75582); experiment: Inhibition of human RPS6KA5 assessed as remaining activity at 1 uM by ATP-competition binding assay relative to control; outline: as §4
[24] = system: CLL mononuclear cell; experiment: Antileukemic activity against human CLL mononuclear cells xenografted NSG mouse assessed as reduction in ki67 cells at 0.3 mg/ml preadministered with compound via drinking water and measured after 3 weeks by flow cytometry analysis; format: functional, cell-based; outline: as §3
[25] = system: eIF-2-alpha kinase GCN2 (Homo sapiens), Q9P2K8 [S808G]; experiment: Inhibition of human GCN2 S808G mutant kinase domain 2 assessed as remaining activity at 1 uM by ATP-competition binding assay relative to control; outline: as §1
[26] = target: SRSF protein kinase 1 (Homo sapiens) (UniProt Q96SB4); experiment: Inhibition of human SRPK1 assessed as remaining activity at 1 uM by ATP-competition binding assay relative to control; outline: as §4
Sequence of SRSF protein kinase 1 (Homo sapiens) (Q96SB4 whole entry): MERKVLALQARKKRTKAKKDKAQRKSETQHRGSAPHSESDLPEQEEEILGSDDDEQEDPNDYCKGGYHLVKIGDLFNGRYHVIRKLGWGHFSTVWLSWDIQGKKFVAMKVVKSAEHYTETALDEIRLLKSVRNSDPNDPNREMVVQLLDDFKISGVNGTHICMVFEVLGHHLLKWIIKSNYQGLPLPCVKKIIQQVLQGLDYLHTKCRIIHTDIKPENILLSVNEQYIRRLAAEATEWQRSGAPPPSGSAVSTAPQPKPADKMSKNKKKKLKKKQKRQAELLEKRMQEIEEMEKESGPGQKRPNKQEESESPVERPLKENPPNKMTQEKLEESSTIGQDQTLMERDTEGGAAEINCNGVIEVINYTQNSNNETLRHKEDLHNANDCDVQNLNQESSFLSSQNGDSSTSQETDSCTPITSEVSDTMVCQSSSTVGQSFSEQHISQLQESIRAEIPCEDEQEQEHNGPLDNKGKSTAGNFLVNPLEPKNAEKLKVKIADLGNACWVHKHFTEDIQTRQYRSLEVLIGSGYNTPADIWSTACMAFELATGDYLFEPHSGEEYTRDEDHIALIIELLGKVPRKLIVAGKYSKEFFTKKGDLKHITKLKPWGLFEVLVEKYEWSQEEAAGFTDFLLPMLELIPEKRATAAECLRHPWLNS

Sequence of Calcium/calmodulin-dependent protein kinase type IV (Homo sapiens) (Q16566 whole entry): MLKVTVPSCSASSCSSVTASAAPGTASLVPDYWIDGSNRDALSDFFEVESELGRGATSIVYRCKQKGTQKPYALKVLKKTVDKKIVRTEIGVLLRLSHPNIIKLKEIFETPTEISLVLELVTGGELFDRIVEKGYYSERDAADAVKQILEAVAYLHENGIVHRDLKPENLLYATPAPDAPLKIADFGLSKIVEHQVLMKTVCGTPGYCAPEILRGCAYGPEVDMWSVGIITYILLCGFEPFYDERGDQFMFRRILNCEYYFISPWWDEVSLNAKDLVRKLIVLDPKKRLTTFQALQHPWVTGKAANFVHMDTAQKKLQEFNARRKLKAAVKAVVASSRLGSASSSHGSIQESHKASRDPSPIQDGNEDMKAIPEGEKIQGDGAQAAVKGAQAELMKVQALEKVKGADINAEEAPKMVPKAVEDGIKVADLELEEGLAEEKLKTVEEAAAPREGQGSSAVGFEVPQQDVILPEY
Sequence of Ribosomal protein S6 kinase alpha-4 (Homo sapiens) (O75676 whole entry, looked up): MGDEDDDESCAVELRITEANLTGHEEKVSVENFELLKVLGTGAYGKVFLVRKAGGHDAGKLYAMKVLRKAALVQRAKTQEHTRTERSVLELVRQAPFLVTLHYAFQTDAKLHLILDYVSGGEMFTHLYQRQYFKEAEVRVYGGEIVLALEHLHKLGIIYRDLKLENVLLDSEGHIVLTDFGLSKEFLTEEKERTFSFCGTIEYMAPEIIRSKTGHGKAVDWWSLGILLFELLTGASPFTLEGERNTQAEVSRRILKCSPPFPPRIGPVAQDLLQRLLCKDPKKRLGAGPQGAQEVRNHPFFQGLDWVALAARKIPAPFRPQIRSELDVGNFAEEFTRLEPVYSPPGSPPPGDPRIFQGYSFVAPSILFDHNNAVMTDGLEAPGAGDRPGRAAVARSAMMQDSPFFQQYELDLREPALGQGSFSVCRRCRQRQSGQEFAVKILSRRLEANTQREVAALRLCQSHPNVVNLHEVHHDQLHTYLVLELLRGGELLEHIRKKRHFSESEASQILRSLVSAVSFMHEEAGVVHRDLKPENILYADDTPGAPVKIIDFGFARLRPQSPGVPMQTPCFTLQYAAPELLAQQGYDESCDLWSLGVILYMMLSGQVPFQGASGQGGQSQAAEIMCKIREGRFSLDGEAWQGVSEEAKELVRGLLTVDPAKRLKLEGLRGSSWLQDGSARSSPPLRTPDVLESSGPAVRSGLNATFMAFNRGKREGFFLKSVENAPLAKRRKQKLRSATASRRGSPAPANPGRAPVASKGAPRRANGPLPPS
Sequence of Calcium/calmodulin-dependent protein kinase type 1 (Homo sapiens) (Q14012 whole entry, looked up): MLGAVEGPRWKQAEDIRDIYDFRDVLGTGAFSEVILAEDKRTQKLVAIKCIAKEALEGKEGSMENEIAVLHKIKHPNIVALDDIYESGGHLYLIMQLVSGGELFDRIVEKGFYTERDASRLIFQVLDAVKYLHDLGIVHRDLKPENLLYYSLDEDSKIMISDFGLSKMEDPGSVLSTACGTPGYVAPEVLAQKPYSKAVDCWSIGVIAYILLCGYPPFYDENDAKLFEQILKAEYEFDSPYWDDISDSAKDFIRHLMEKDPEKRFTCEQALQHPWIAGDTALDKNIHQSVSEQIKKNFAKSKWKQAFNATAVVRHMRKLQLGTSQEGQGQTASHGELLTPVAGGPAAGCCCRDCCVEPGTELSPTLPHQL
Sequence of Death-associated protein kinase 2 (Homo sapiens) (Q9UIK4 whole entry, looked up): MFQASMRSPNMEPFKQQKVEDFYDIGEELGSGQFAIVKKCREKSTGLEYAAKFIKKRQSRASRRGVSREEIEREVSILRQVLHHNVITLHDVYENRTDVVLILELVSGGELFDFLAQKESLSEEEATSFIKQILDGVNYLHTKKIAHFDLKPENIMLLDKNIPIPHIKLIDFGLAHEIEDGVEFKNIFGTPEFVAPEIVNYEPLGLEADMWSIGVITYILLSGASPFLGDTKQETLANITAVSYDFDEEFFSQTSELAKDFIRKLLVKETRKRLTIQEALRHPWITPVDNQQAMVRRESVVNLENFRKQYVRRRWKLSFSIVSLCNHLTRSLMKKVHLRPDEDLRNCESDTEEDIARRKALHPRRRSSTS
Sequence of Hepatocyte growth factor receptor (Homo sapiens) (P08581 whole entry): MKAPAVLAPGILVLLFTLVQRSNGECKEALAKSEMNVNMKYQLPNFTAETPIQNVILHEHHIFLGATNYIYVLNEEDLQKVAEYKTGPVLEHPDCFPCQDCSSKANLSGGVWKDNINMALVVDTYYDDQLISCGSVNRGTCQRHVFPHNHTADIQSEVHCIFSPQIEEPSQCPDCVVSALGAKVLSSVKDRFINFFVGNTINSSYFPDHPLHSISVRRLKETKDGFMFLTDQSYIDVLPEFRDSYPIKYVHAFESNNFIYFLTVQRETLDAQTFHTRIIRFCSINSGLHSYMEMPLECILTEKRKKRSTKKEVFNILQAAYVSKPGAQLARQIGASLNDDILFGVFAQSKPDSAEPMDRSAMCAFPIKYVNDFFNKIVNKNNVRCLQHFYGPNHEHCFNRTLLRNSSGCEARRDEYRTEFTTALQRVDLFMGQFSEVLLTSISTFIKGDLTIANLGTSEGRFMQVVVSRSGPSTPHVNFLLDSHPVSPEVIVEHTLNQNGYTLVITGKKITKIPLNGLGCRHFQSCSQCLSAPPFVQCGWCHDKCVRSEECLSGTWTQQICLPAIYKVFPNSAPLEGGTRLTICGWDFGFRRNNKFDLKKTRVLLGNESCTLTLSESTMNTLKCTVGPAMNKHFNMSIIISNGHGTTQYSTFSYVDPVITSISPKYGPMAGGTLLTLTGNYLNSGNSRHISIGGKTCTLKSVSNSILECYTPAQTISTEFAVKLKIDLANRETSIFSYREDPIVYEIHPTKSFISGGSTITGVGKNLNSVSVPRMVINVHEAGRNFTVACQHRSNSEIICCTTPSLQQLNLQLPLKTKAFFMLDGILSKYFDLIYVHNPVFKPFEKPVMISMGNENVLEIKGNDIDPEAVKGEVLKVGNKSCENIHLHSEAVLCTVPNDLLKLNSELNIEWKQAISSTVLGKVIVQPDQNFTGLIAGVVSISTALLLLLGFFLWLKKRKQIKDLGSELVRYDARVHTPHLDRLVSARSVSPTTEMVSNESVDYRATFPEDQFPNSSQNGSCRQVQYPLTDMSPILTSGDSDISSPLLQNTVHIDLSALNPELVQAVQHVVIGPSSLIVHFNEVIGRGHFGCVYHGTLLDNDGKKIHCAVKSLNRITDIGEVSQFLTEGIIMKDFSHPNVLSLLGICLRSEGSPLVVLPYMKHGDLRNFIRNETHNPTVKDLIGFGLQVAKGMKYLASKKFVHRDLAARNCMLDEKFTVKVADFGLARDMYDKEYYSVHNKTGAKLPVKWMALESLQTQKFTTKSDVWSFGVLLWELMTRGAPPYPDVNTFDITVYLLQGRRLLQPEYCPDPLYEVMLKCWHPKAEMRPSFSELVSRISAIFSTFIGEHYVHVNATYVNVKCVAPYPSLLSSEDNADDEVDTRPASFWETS
Sequence of Activin receptor type-1-like (Homo sapiens) (P37023 whole entry): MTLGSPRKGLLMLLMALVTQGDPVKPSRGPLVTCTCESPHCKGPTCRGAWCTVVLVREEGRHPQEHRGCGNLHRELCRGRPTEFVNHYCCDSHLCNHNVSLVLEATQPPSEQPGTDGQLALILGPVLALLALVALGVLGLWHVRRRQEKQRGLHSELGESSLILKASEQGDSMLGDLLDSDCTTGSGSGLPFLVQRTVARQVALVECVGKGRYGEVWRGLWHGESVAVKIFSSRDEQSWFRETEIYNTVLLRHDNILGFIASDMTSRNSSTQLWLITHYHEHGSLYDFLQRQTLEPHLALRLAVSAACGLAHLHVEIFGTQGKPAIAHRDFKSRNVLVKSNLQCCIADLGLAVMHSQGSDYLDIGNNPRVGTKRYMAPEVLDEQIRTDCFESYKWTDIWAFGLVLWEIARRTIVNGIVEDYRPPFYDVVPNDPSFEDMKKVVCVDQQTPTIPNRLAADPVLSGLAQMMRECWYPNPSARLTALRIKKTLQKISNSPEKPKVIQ
Sequence of Tyrosine-protein kinase Srms (Homo sapiens) (Q9H3Y6 whole entry): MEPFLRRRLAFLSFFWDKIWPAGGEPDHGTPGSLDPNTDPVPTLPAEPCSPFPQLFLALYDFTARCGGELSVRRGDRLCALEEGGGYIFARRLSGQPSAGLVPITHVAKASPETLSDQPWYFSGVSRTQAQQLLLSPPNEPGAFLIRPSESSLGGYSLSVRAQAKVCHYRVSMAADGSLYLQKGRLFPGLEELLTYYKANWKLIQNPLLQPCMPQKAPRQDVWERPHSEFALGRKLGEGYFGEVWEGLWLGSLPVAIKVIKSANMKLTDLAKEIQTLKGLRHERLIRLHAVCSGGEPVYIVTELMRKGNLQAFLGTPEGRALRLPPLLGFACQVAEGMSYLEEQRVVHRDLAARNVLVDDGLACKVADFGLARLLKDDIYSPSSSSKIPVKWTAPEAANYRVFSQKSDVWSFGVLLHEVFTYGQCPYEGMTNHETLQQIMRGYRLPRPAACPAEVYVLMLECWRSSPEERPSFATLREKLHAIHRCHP

Structure (SMILES): CC#CC(=O)N1CCC[C@H]1c1nc(-c2ccc(C(=O)Nc3ccccn3)cc2)c2c(N)nccn12 [ACALABRUTINIB]
- Activity [1]: 57%
- Activity [2]: 86%
- Activity [3]: 68%
- Activity [4]: 91%
- Activity [5]: 100%
- Activity [6]: Active
- Activity [7]: 86%
- Activity [8]: 90%
- Activity [9]: 87%
- Activity [10]: 74%
- Activity [11]: 94%
- Activity [12]: 62%
- Activity [13]: 80%
- Activity [14]: 93%
- Activity [15]: 94%
- Activity [16]: 67%
- Activity [17]: 91%
- Activity [18]: 80%
- Activity [19]: 95%
- Activity [20]: 87%
- Activity [21]: 76%
- Activity [22]: 87%
- Activity [23]: 84%
- Activity [24]: Active
- Activity [25]: 90%
- Activity [26]: 67%
